Data: ChEMBL document CHEMBL1629527, “In vitro antifungal activities of bis(alkylpyridinium)alkane compounds against pathogenic yeasts and molds” (Antimicrob Agents Chemother, 2010)
In brackets after ≈: the same amount, converted by molar mass.

Tests used:
[1] = system: Candida tropicalis; assay: Antifungal activity against Candida tropicalis after 24 to 72 hrs by broth microdilution method; assay type: functional
Procedure, shortened: (§1)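 Broth microdilution MIC per CLSI M27-A3 (yeasts) or M38-A2 (molds). RPMI 1640 with L-glutamine, without bicarbonate, buffered to pH 7.0 with 0.165 M MOPS. Final test range for the compounds was 0.175–87.5 μM. Incubation at 35°C with visual reading at 24–72 h. MIC was the lowest concentration giving 100% inhibition versus the growth control (azoles 50% or 100%, by organism). Each isolate was run in duplicate in two independent experiments.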

[2] = system: Candida parapsilosis; assay: Antifungal activity against Candida parapsilosis after 24 to 72 hrs by broth microdilution method; assay type: functional; settings: Lodderomyces parapsilosis; procedure, shortened: as §1
[3] = system: Candida dubliniensis; assay: Antifungal activity against Candida dubliniensis after 24 to 72 hrs by broth microdilution method; assay type: functional; procedure, shortened: as §1
[4] = system: Cryptococcus neoformans; assay: Antifungal activity against Cryptococcus neoformans after 24 to 72 hrs by broth microdilution method; assay type: functional; procedure, shortened: as §1
[5] = system: Pichia kudriavzevii; assay: Antifungal activity against Candida krusei after 24 to 72 hrs by broth microdilution method; assay type: functional; procedure, shortened: as §1
[6] = system: Meyerozyma guilliermondii; assay: Antifungal activity against Candida guilliermondii after 24 to 72 hrs by broth microdilution method; assay type: functional; procedure, shortened: as §1
[7] = system: Cryptococcus gattii species complex; assay: Antifungal activity against Cryptococcus gattii after 24 to 72 hrs by broth microdilution method; assay type: functional, Cryptococcus bacillisporus; procedure, shortened: as §1
[8] = system: Candida albicans; assay: Antifungal activity against Candida albicans after 24 to 72 hrs by broth microdilution method; assay type: functional
Procedure, shortened: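 CLSI M27-A3 broth microdilution for yeasts in RPMI 1640 with L-glutamine and no bicarbonate, buffered with 0.165 M MOPS to pH 7.0. Compounds were dissolved in water and tested at 0.175–87.5 μM final, 35°C. MIC was read visually at 24–72 h as 100% inhibition versus growth control. For MFC, 30 μl from clear wells went onto SDA at 35°C for 48–72 h, reading the lowest concentration without colonies. Duplicates, two independent runs.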

[9] = system: Clavispora lusitaniae; assay: Antifungal activity against Candida lusitaniae after 24 to 72 hrs by broth microdilution method; assay type: functional; procedure, shortened: as §1
[10] = system: Nakaseomyces glabratus; assay: Antifungal activity against Candida glabrata after 24 to 72 hrs by broth microdilution method; assay type: functional; procedure, shortened: as §1

| SMILES | MIC [1] | MIC50 [1] | MIC90 [1] | MIC [2] | MIC50 [2] | MIC90 [2] | MIC [3] | MIC50 [3] | MIC90 [3] | MIC [4] | MIC50 [4] | MIC90 [4] | MIC [5] | MIC50 [5] | MIC90 [5] | MIC [6] | MIC50 [6] | MIC90 [6] | MIC [7] | MIC50 [7] | also measured |
| --- | --- | --- | --- | --- | --- | --- | --- | --- | --- | --- | --- | --- | --- | --- | --- | --- | --- | --- | --- | --- | --- |
| C[C@@H]1[C@H](O)[C@@H](C)/C=C/C=C/C=C/C=C/C=C/C=C/C=C/[C@H](O[C@@H]2O[C@H](C)[C@@H](O)[C@H](N)[C@@H]2O)C[C@@H]2O[C@](O)(C[C@@H](O)C[C@@H](O)[C@H](O)CC[C@@H](O)C[C@@H](O)CC(=O)O[C@H]1C)C[C@H](O)[C@H]2C(=O)O [AMPHOTERICIN B] | 0.22 µg/mL (≈ 0.238 µM) | 0.25 µg/mL (≈ 0.271 µM) | 0.5 µg/mL (≈ 0.541 µM) | 0.28 µg/mL (≈ 0.303 µM) | 0.25 µg/mL (≈ 0.271 µM) | 0.5 µg/mL (≈ 0.541 µM) | 0.1 µg/mL (≈ 0.108 µM) | 0.125 µg/mL (≈ 0.135 µM) | 0.125 µg/mL (≈ 0.135 µM) | 0.19 µg/mL (≈ 0.206 µM) | 0.25 µg/mL (≈ 0.271 µM) | 0.5 µg/mL (≈ 0.541 µM) | 0.22 µg/mL (≈ 0.238 µM) | 0.25 µg/mL (≈ 0.271 µM) | 0.5 µg/mL (≈ 0.541 µM) | 0.15 µg/mL (≈ 0.162 µM) | 0.125 µg/mL (≈ 0.135 µM) | 0.25 µg/mL (≈ 0.271 µM) | 0.19 µg/mL (≈ 0.206 µM) | 0.25 µg/mL (≈ 0.271 µM) | MIC90 [7]: 0.25 µg/mL (≈ 0.271 µM); MIC [8]: 0.2 µg/mL (≈ 0.216 µM); MIC50 [8]: 0.25 µg/mL (≈ 0.271 µM); MIC90 [8]: 0.5 µg/mL (≈ 0.541 µM); MIC [9]: 0.12 µg/mL (≈ 0.13 µM); MIC50 [9]: 0.125 µg/mL (≈ 0.135 µM); MIC90 [9]: 0.25 µg/mL (≈ 0.271 µM); MIC [10]: 0.18 µg/mL (≈ 0.195 µM); MIC50 [10]: 0.125 µg/mL (≈ 0.135 µM); MIC90 [10]: 0.25 µg/mL (≈ 0.271 µM) |
| CC[C@H](C)C[C@H](C)CCCCCCCCC(=O)N[C@H]1C[C@@H](O)[C@@H](NCCN)NC(=O)[C@@H]2[C@@H](O)CCN2C(=O)[C@H]([C@H](O)CCN)NC(=O)[C@H]([C@H](O)[C@@H](O)c2ccc(O)cc2)NC(=O)[C@@H]2C[C@@H](O)CN2C(=O)[C@H]([C@@H](C)O)NC1=O [CASPOFUNGIN] | 0.14 µg/mL (≈ 0.128 µM) | 0.125 µg/mL (≈ 0.114 µM) | 0.25 µg/mL (≈ 0.229 µM) | 0.66 µg/mL (≈ 0.604 µM) | 0.5 µg/mL (≈ 0.457 µM) | 1 µg/mL (≈ 0.915 µM) | 0.07 µg/mL (≈ 0.064 µM) | 0.06 µg/mL (≈ 0.0549 µM) | 0.125 µg/mL (≈ 0.114 µM) | 8 µg/mL (≈ 7.32 µM) | 8 µg/mL (≈ 7.32 µM) | 8 µg/mL (≈ 7.32 µM) | 0.31 µg/mL (≈ 0.284 µM) | 0.25 µg/mL (≈ 0.229 µM) | 0.5 µg/mL (≈ 0.457 µM) | 1.15 µg/mL (≈ 1.05 µM) | 1 µg/mL (≈ 0.915 µM) | 2 µg/mL (≈ 1.83 µM) | 8 µg/mL (≈ 7.32 µM) | 8 µg/mL (≈ 7.32 µM) | MIC90 [7]: 8 µg/mL (≈ 7.32 µM); MIC [8]: 0.12 µg/mL (≈ 0.11 µM); MIC50 [8]: 0.14 µg/mL (≈ 0.128 µM); MIC90 [8]: 0.27 µg/mL (≈ 0.247 µM); MIC [9]: 0.54 µg/mL (≈ 0.494 µM); MIC50 [9]: 0.5 µg/mL (≈ 0.457 µM); MIC90 [9]: 1 µg/mL (≈ 0.915 µM); MIC [10]: 0.19 µg/mL (≈ 0.174 µM); MIC50 [10]: 0.125 µg/mL (≈ 0.114 µM); MIC90 [10]: 0.25 µg/mL (≈ 0.229 µM) |
| OC(Cn1cncn1)(Cn1cncn1)c1ccc(F)cc1F [FLUCONAZOLE] | 1.41 µg/mL (≈ 4.6 µM) | 1 µg/mL (≈ 3.27 µM) | 4 µg/mL (≈ 13.1 µM) | 2.14 µg/mL (≈ 6.99 µM) | 2 µg/mL (≈ 6.53 µM) | 4 µg/mL (≈ 13.1 µM) | 0.43 µg/mL (≈ 1.4 µM) | 0.25 µg/mL (≈ 0.816 µM) | 0.5 µg/mL (≈ 1.63 µM) | 4.59 µg/mL (≈ 15 µM) | 4 µg/mL (≈ 13.1 µM) | 16 µg/mL (≈ 52.2 µM) | 84.5 µg/mL (≈ 276 µM) | 64 µg/mL (≈ 209 µM) | 128 µg/mL (≈ 418 µM) | 7.46 µg/mL (≈ 24.4 µM) | 4 µg/mL (≈ 13.1 µM) | 16 µg/mL (≈ 52.2 µM) | 4 µg/mL (≈ 13.1 µM) | 4 µg/mL (≈ 13.1 µM) | MIC90 [7]: 8 µg/mL (≈ 26.1 µM); MIC [8]: 1.15 µg/mL (≈ 3.75 µM); MIC50 [8]: 0.5 µg/mL (≈ 1.63 µM); MIC90 [8]: 16 µg/mL (≈ 52.2 µM); MIC [9]: 2.64 µg/mL (≈ 8.62 µM); MIC50 [9]: 2 µg/mL (≈ 6.53 µM); MIC90 [9]: 4 µg/mL (≈ 13.1 µM); MIC [10]: 32 µg/mL (≈ 104 µM); MIC50 [10]: 16 µg/mL (≈ 52.2 µM); MIC90 [10]: 256 µg/mL (≈ 836 µM) |
